Measured values as given in the array DNA melting data of Ke et al. (doi:10.1101/2024.01.08.574731).

Experiments:
[1] = folding enthalpy; higher = less favourable; fluorescence melt of hairpins on a sequencing array, two-state fit; details: sodium 0.088 M
Summary of the method: (§1)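 In 50 mM Na-HEPES pH 8.0 containing 25 mM NaCl, hairpins from the library on a sequenced MiSeq flow cell were imaged for Cy3 fluorescence at 2.5 °C steps up to 60 °C, with Cy3 and quencher oligos annealed. After normalisation to pre-quench Cy3 and to control constructs, two-state fits with bootstrapping gave melting temperature and folding enthalpy. Four replicates were combined by inverse-variance weighting, and fitted temperatures were shifted up by 9.35 °C to match UV melts.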

[2] = melting temperature; fluorescence melt of hairpins on a sequencing array, two-state fit, raised by 9.35 °C to match UV melts; details: sodium 0.088 M
Summary of the method: as §1

| Sequence | folding enthalpy [1] | Tm [2] |
| --- | --- | --- |
| GCGTAAAGACGC ((((....)))) | -17.8 kcal/mol | 46.9 °C |
| GCGTAACACGC ((((...)))) | -20.9 kcal/mol | 55.7 °C |
| GCGTAACCACGC ((((....)))) | -23.3 kcal/mol | 54.8 °C |
| GCGTAACTACGC ((((....)))) | -25.4 kcal/mol | 57.1 °C |
| GCGTAAGACGC ((((...)))) | -21.3 kcal/mol | 53 °C |
| GCGTAAGGAAACTTATGC ((.((((....)))).)) | -31.2 kcal/mol | 45.6 °C |
| GCGTAAGGAAACTTGTGC ((..(((....)))..)) | -10.8 kcal/mol | 29.7 °C |
| GCGTAATAACGC ((((....)))) | -21.1 kcal/mol | 51.6 °C |
| GCGTAATACGC ((((...)))) | -18.7 kcal/mol | 51.9 °C |
| GCGTAATGACGC ((((....)))) | -23.2 kcal/mol | 51.5 °C |
| GCGTACCGAAAGGTTCGC (((.(((....))).))) | -50.5 kcal/mol | 63 °C |
| GCGTACCTACGC ((((....)))) | -29.7 kcal/mol | 52.8 °C |
| GCGTACGAAAGTAACGC ((((((....))).))) | -40.2 kcal/mol | 59.4 °C |
| GCGTACGAAAGTACACGC ((((((....)))..))) | -19.1 kcal/mol | 52.6 °C |
| GCGTACGAAAGTATCGC ((((((....))).))) | -39.6 kcal/mol | 53.4 °C |
| GCGTACGGAAACGCACAC (.((.((....)).)).) | -12.6 kcal/mol | 38.1 °C |
| GCGTACTTACGC ((((....)))) | -26.1 kcal/mol | 54.7 °C |
| GCGTAGCCACGC ((((....)))) | -9.67 kcal/mol | 58.3 °C |
| GCGTAGCGAAAGCTGTGC ((..(((....)))..)) | -10 kcal/mol | 46.1 °C |
| GCGTAGGAAACTACGC ((((((....)))))) | -31.2 kcal/mol | 67.1 °C |
| GCGTAGGACGC ((((...)))) | -17.2 kcal/mol | 55.2 °C |
| GCGTAGGGAAACCCACAC (.((.((....)).)).) | -10.6 kcal/mol | 21.3 °C |
| GCGTAGGGAAACTTACGC (((((.(....).))))) | -39.4 kcal/mol | 50.4 °C |
| GCGTAGGGACGC ((((....)))) | -13 kcal/mol | 52 °C |
| GCGTAGTAACGC ((((....)))) | -22 kcal/mol | 53 °C |

| Sequence | folding enthalpy [1] | Tm [2] |
| --- | --- | --- |
| GCGTAGTTACGC ((((....)))) | -22.4 kcal/mol | 54.4 °C |
| GCGTATAACGC ((((...)))) | -21 kcal/mol | 56.4 °C |
| GCGTATACACGC ((((....)))) | -22.8 kcal/mol | 53.6 °C |
| GCGTATATACGC ((((....)))) | -27.1 kcal/mol | 55 °C |
| GCGTATCAACGC ((((....)))) | -25.6 kcal/mol | 53.9 °C |
| GCGTATGAACGC ((((....)))) | -18.9 kcal/mol | 52 °C |
| GCGTATGACGC ((((...)))) | -17.5 kcal/mol | 54 °C |
| GCGTATGGAAACACACGC ((((.((....)).)))) | -29 kcal/mol | 46.3 °C |
| GCGTATGGAAACGTATGC ((.((.(....).)).)) | -26.1 kcal/mol | 34.8 °C |
| GCGTATTGACGC ((((....)))) | -13.1 kcal/mol | 52.9 °C |
| GCGTCAAACGC ((((...)))) | -16.7 kcal/mol | 50.8 °C |
| GCGTCAATACGC ((((....)))) | -22.8 kcal/mol | 51.4 °C |
| GCGTCACAACGC ((((....)))) | -27.2 kcal/mol | 55.2 °C |
| GCGTCACACGC ((((...)))) | -23.6 kcal/mol | 56.2 °C |
| GCGTCACGAAAGTGTCGC (((.(((....))).))) | -42.4 kcal/mol | 63.4 °C |
| GCGTCAGGAAACTGACAC (.(((((....))))).) | -13.1 kcal/mol | 43.3 °C |
| GCGTCAGTACGC ((((....)))) | -20.1 kcal/mol | 51.1 °C |
| GCGTCATACGC ((((...)))) | -20.1 kcal/mol | 62.7 °C |
| GCGTCATGACGC ((((....)))) | -30.9 kcal/mol | 61.9 °C |
| GCGTCCCCACGC ((((....)))) | -21 kcal/mol | 51.1 °C |
| GCGTCCCGACGC ((((....)))) | -23.3 kcal/mol | 61 °C |
| GCGTCCGAAAGGACCCGC ((((((....)))..))) | -11.4 kcal/mol | 44.4 °C |
| GCGTCCGAAAGGACTCGC ((((((....)))..))) | -12.3 kcal/mol | 51 °C |
| GCGTCCGCACGC ((((....)))) | -17.2 kcal/mol | 52.8 °C |
| GCGTCCGTACGC ((((....)))) | -26.8 kcal/mol | 52.3 °C |

| Sequence | folding enthalpy [1] | Tm [2] |
| --- | --- | --- |
| GCGTCGCCGAAAGGCCGC (((..(((....)))))) | -19.3 kcal/mol | 57.1 °C |
| GCGTCGCGAAAGCCATGC ((.(.((....)).).)) | -16.2 kcal/mol | 41.5 °C |
| GCGTCGCGAAAGCGCAGC ((..(((....)))..)) | -19.9 kcal/mol | 57.5 °C |
| GCGTCGCGAAAGCGCTGC ((..(((....)))..)) | -16.3 kcal/mol | 50.2 °C |
| GCGTCGCGAAAGCGGGGC ((..(((....)))..)) | -29 kcal/mol | 67.4 °C |
| GCGTCGCGAAAGCTCCGC (((..((....))..))) | -21.1 kcal/mol | 46.8 °C |
| GCGTCGCGAAAGCTTCGC (((..((....))..))) | -19.7 kcal/mol | 53.5 °C |
| GCGTCGGGAAACCGGTGC ((..(((....)))..)) | -21.2 kcal/mol | 48.7 °C |
| GCGTCGGGACGC ((((....)))) | -20.2 kcal/mol | 66 °C |
| GCGTCGGTACGC ((((....)))) | -19.3 kcal/mol | 52.8 °C |
| GCGTCGTGACGC ((((....)))) | -22.7 kcal/mol | 68.4 °C |
| GCGTCTAAACGC ((((....)))) | -23 kcal/mol | 54.4 °C |
| GCGTCTCCACGC ((((....)))) | -21.4 kcal/mol | 52 °C |
| GCGTCTGAACGC ((((....)))) | -25.2 kcal/mol | 54 °C |
| GCGTCTGGACGC ((((....)))) | -34.1 kcal/mol | 59.8 °C |
| GCGTGAAGACGC ((((....)))) | -23 kcal/mol | 58.3 °C |
| GCGTGACCGAAAGGTCGC (((..(((....)))))) | -10.1 kcal/mol | 51.6 °C |
| GCGTGAGAAATCACGC ((((((....)))))) | -29.5 kcal/mol | 69 °C |
| GCGTGAGCGAAAGCTCGC (((..(((....)))))) | -10.4 kcal/mol | 53 °C |
| GCGTGAGGACGC ((((....)))) | -18.9 kcal/mol | 50.8 °C |
| GCGTGAGTACGC ((((....)))) | -19.9 kcal/mol | 52.5 °C |
| GCGTGCAGACGC ((((....)))) | -20.4 kcal/mol | 62.5 °C |
| GCGTGCATACGC ((((....)))) | -24.6 kcal/mol | 68.7 °C |
| GCGTGCGAAAGCACACGC ((((((....)))..))) | -15 kcal/mol | 64.5 °C |
| GCGTGCGAAAGCACCGC ((((((....))).))) | -13.8 kcal/mol | 67.2 °C |

| Sequence | folding enthalpy [1] | Tm [2] |
| --- | --- | --- |
| GCGTGCGAAAGCATTCGC ((((((....)))..))) | -16.8 kcal/mol | 52.4 °C |
| GCGTGCGGAAACACACGC (((((.(....).))))) | -40.2 kcal/mol | 58.5 °C |
| GCGTGCGGACGC ((((....)))) | -15.6 kcal/mol | 54.7 °C |
| GCGTGCTTACGC ((((....)))) | -16.9 kcal/mol | 54.9 °C |
| GCGTGGACGAAAGTCCGC (((..(((....)))))) | -11.3 kcal/mol | 52.8 °C |
| GCGTGGCCACGC ((((....)))) | -43.9 kcal/mol | 62.8 °C |
| GCGTGGCGAAAGCCCTGC ((..(((....)))..)) | -18.3 kcal/mol | 47.2 °C |
| GCGTGGCGAAAGCGAAGC ((.(.((....)).).)) | -16.9 kcal/mol | 50.5 °C |
| GCGTGGCGAAAGCGAGGC ((.(.((....)).).)) | -16.8 kcal/mol | 51.1 °C |
| GCGTGGCGAAAGCGTCGC (((..((....))..))) | -22.6 kcal/mol | 58.7 °C |
| GCGTGGCGAAAGCTATGC ((.(.((....)).).)) | -31.4 kcal/mol | 52.5 °C |
| GCGTGGGGAAACTCGCGC (((.(.(....).).))) | -35.6 kcal/mol | 54 °C |
| GCGTGGGGACGC ((((....)))) | -21.1 kcal/mol | 52.6 °C |
| GCGTGGTGACGC ((((....)))) | -17.3 kcal/mol | 55.1 °C |
| GCGTGTCTACGC ((((....)))) | -25.8 kcal/mol | 57.8 °C |
| GCGTGTGCACGC ((((....)))) | -29.9 kcal/mol | 57.2 °C |
| GCGTGTGGAAACACATGC ((.((((....)))).)) | -42 kcal/mol | 57.5 °C |
| GCGTGTTCACGC ((((....)))) | -29 kcal/mol | 59.5 °C |
| GCGTTAAAACGC ((((....)))) | -21.4 kcal/mol | 50.3 °C |
| GCGTTAAACGC ((((...)))) | -19 kcal/mol | 50.9 °C |
| GCGTTACTACGC ((((....)))) | -26.7 kcal/mol | 54.8 °C |
| GCGTTAGAAATAACGC ((((((....)))))) | -37.8 kcal/mol | 57.6 °C |
| GCGTTAGAACGC ((((....)))) | -20.3 kcal/mol | 52.8 °C |
| GCGTTAGGAAACCAACGC (((((.(....).))))) | -44.9 kcal/mol | 49.8 °C |
| GCGTTAGGAAACTAACGC (((((((....))))))) | -50.9 kcal/mol | 65.8 °C |
